Converted amounts (≈) assume the structure as drawn.
What was measured:
[1] = test system: Escherichia coli; experiment: In vitro antibacterial activity of compound against Escherichia coli SKF 12140; format: functional
[2] = test system: Klebsiella pneumoniae; experiment: In vitro antibacterial activity of compound against Klebsiella pneumoniae ISM; format: functional
[3] = test system: Mycobacterium scrofulaceum; experiment: In vitro activity of compound against slowly growing Mycobacterium scrofulaceum 1292; format: functional
Method in brief: (§1)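 Medium was Middlebrook 7H10 agar with 2% glycerol and 10% OADC. Organisms from Loevenstein-Jensen slants were grown in 7H9 broth with 0.5% Tween and 10% OADC, adjusted to McFarland no. 1, and spotted with a multipoint inoculator. Sealed plates were incubated at 22, 30 or 37 °C for 4-20 days depending on strain.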

[4] = test system: Mycobacterium scrofulaceum; experiment: In vitro activity of compound against slowly growing Mycobacterium scrofulaceum 1293; format: functional; method in brief: as §1
[5] = test system: Mycobacterium scrofulaceum; experiment: In vitro activity of compound against slowly growing Mycobacterium scrofulaceum 1297; format: functional; method in brief: as §1
[6] = test system: Mycobacterium scrofulaceum; experiment: In vitro activity of compound against slowly growing Mycobacterium scrofulaceum 1301; format: functional; method in brief: as §1
[7] = test system: Mycobacterium xenopi; experiment: In vitro activity compound against slowly growing Mycobacterium xenopi 1446; format: functional; method in brief: as §1
[8] = test system: Mycobacterium xenopi; experiment: In vitro activity of compound against slowly growing Mycobacterium xenopi 554; format: functional; method in brief: as §1
[9] = test system: Mycobacterium xenopi; experiment: In vitro activity of compound against slowl growingy Mycobacterium xenopi 555; format: functional; method in brief: as §1
[10] = test system: Mycolicibacterium phlei; experiment: In vitro activity of compound against rapidly growing Mycobacterium phlei 141; format: functional; method in brief: as §1
[11] = test system: Mycolicibacterium phlei; experiment: In vitro activity of compound against rapidly growing Mycobacterium phlei 1283; format: functional; method in brief: as §1
[12] = test system: Mycolicibacterium phlei; experiment: In vitro activity of compound against rapidly growing Mycobacterium phlei 1289; format: functional; method in brief: as §1
[13] = test system: Mycobacterium kansasii; experiment: In vitro activity compound against slowly growing Mycobacterium kansasii 1298; format: functional; method in brief: as §1
[14] = test system: Mycobacterium kansasii; experiment: In vitro activity of compound against slowly growing Mycobacterium kansasii 1299; format: functional; method in brief: as §1
[15] = test system: Mycobacterium marinum; experiment: In vitro activity of compound against slowly growing Mycobacterium marinum 1388; format: functional; method in brief: as §1
[16] = test system: Mycobacterium marinum; experiment: In vitro activity of compound against slowly growing Mycobacterium marinum 1390; format: functional; method in brief: as §1
[17] = test system: Mycobacterium marinum; experiment: In vitro activity of compound against slowly growing Mycobacterium marinum 1391; format: functional; method in brief: as §1
[18] = test system: Mycolicibacterium fortuitum; experiment: In vitro activity of compound against rapidly growing Mycobacterium fortuitum 114; format: functional; method in brief: as §1
[19] = test system: Mycolicibacterium fortuitum; experiment: In vitro activity of compound against rapidly growing Mycobacterium fortuitum 1285; format: functional; method in brief: as §1
[20] = test system: Mycolicibacterium fortuitum; experiment: In vitro activity of compound against rapidly growing Mycobacterium fortuitum 1287; format: functional; method in brief: as §1
[21] = test system: Mycolicibacterium fortuitum; experiment: In vitro activity compound against rapidly growing Mycobacterium fortuitum 1302; format: functional; method in brief: as §1
[22] = test system: Mycolicibacterium fortuitum; experiment: In vitro activity of compound against rapidly growing Mycobacterium fortuitum 646; format: functional; method in brief: as §1
[23] = test system: Mycolicibacterium fortuitum; experiment: In vitro activity of compound against rapidly growing Mycobacterium fortuitum 726; format: functional; method in brief: as §1
[24] = test system: Mycobacterium gordonae; experiment: In vitro activity of compound against slowly growing Mycobacterium gordonae 1294; format: functional; method in brief: as §1
[25] = test system: Mycobacterium gordonae; experiment: In vitro activity of compound against slowly growing Mycobacterium gordonae 1441; format: functional; method in brief: as §1
[26] = test system: Mycobacterium kansasii; experiment: In vitro activity compound against slowly growing Mycobacterium kansasii 1291; format: functional; method in brief: as §1
[27] = test system: Mycolicibacterium flavescens; experiment: In vitro activity of compound against rapidly growing Mycobacterium flavescens 1284; format: functional; method in brief: as §1
[28] = test system: Mycolicibacterium flavescens; experiment: In vitro activity of compound against rapidly growing Mycobacterium flavescens 1286; format: functional; method in brief: as §1
[29] = test system: Mycobacterium marinum; experiment: In vitro activity of compound against slowly growing Mycobacterium marinum 1392 h; format: functional; method in brief: as §1
[30] = test system: Mycobacterium marinum; experiment: In vitro activity of compound against slowly growing Mycobacterium marinum 1393; format: functional; method in brief: as §1
[31] = test system: Mycobacterium marinum; experiment: In vitro activity of compound against slowly growing Mycobacterium marinum 1394; format: functional; method in brief: as §1
[32] = test system: Mycobacterium marinum; experiment: In vitro activity of compound against slowly growing Mycobacterium marinum 1447; format: functional; method in brief: as §1
[33] = test system: Mycobacterium tuberculosis; experiment: In vitro antibacterial activity of compound against Mycobacterium tuberculosis H37Rv ATCC 9660; format: functional
[34] = test system: Mycobacterium avium; experiment: 50% inhibition of the 20 Mycobacterium (MAC) avium complex clinical isolates; format: functional
Method in brief: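 Agar-dilution MICs, 2-fold dilutions over 128-0.0001 μg/mL, on Middlebrook 7H10 agar with 2% glycerol and 10% OADC. Organisms from Loevenstein-Jensen slants were grown in 7H9 broth with 0.5% Tween and 10% OADC, adjusted to McFarland no. 1, and spotted with a multipoint inoculator. Plates were sealed and incubated at 22, 30 or 37 °C for 4-20 days depending on strain.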

[35] = test system: Neisseria gonorrhoeae; experiment: In vitro antibacterial activity of compound against Neisseria gonorrhoeae ISM 68/126; format: functional
[36] = test system: Pseudomonas aeruginosa; experiment: In vitro antibacterial activity of compound against Pseudomonas aeruginosa ATCC 10145; format: functional
Method in brief: (§2)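 Twofold microdilution MIC in Iso-Sensitest broth over 128-0.0001 µg/mL. Inoculum was 10^4 cfu/mL, with incubation at 37 °C for 18-24 h.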

[37] = test system: Proteus vulgaris; experiment: In vitro antibacterial activity of compound against Proteus vulgaris X19H ATCC 881; format: functional
[38] = test system: Staphylococcus aureus; experiment: Activity in the murine model (OS route) of Staphylococcus aureus tour septicemia; format: functional
Method in brief: (§3)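 Male and female CD1 mice (18-22 g) were infected ip with S. aureus Tour. The challenge was set so untreated mice died within 48 h. Groups were five mice, dosed once daily for 3 days starting immediately after infection. ED50 was calculated on day 10 from the percentage surviving at each dose.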

[39] = test system: Staphylococcus aureus; experiment: Activity in the murine model (subcutaneous route) of Staphylococcus aureus tour septicemia; format: functional; conditions: sc; method in brief: as §3
[40] = test system: Staphylococcus epidermidis; experiment: In vitro antibacterial activity of compound against Staphylococcus epidermidis ATCC 12228; format: functional; method in brief: as §2
[41] = test system: Streptococcus pyogenes; experiment: Inhibitory concentration of compound against Streptococcus pyogenus septicemia in the mouse, administarted in OS route; format: functional
Method in brief: (§4)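 Male and female CD1 mice (18-22 g) were infected ip with S. pyogenes C203, with the challenge set so untreated mice died within 48 h. Groups of five received a single treatment immediately after infection. ED50 was calculated from the percentage surviving at each dose on day 10.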

[42] = test system: Streptococcus pyogenes; experiment: Inhibitory concentration of compound against Streptococcus pyogenus septicemia in the mouse, administarted in subcutaneous route; format: functional; conditions: sc; method in brief: as §4
[43] = test system: Streptococcus pyogenes; experiment: Minimum inhibitory concentration of compound against Streptococcus pyogenus septicemia in the mouse; format: functional
[44] = test system: Streptococcus pyogenes; experiment: In vitro antibacterial activity of compound against Streptococcus pyogenes C 203 SKF 13400; format: functional
Method in brief: (§5)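 Streptococcal MICs were run by twofold microdilution in Todd-Hewitt broth over 128-0.0001 µg/mL. Inoculum was 10^4 cfu/mL, with incubation at 37 °C for 18-24 h.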

[45] = test system: Staphylococcus aureus; experiment: In vitro antibacterial activity of compound against Staphylococcus aureus Tour L 165; format: functional; method in brief: as §2
[46] = test system: Streptococcus pneumoniae; experiment: In vitro antibacterial activity of compound against Streptococcus pneumoniae UC 41; format: functional; method in brief: as §5
[47] = test system: Enterococcus faecalis; experiment: In vitro antibacterial activity of compound against Streptococcus faecalis ATCC 7080.; format: functional; method in brief: as §2
[48] = test system: Mycolicibacterium fortuitum; experiment: In vitro activity of compound against rapidly growing Mycobacterium fortuitum 645; format: functional; method in brief: as §1
[49] = test system: Haemophilus influenzae; experiment: In vitro antibacterial activity of compound against Haemophilus influenzae ATCC 19418; format: functional
[50] = test system: Mycobacterium xenopi; experiment: In vitro activity of compound against slowly growing Mycobacterium xenopi 556; format: functional; method in brief: as §1
[51] = test system: Mycobacteroides chelonae; experiment: In vitro activity of compound against rapidly growing Mycobacterium chelonae 1443

SMILES: CO[C@H]1/C=C/O[C@@]2(C)Oc3c(C)c(O)c4c(O)c(c(/C=N/N5CCN(C)CC5)c(O)c4c3C2=O)NC(=O)/C(C)=C\C=C\[C@H](C)[C@H](O)[C@@H](C)[C@@H](O)[C@@H](C)[C@H](OC(C)=O)[C@@H]1C [RIFAMPIN]
- MIC [1]: 8 µg/mL (≈ 9.72 µM)
- MIC [2]: 16 µg/mL (≈ 19.4 µM)
- MIC [3]: 0.063 µg/mL (≈ 0.0766 µM)
- MIC [4]: 0.063 µg/mL (≈ 0.0766 µM)
- MIC [5]: 0.125 µg/mL (≈ 0.152 µM)
- MIC [6]: 8 µg/mL (≈ 9.72 µM)
- MIC [7]: 1 µg/mL (≈ 1.22 µM)
- MIC [8]: 1 µg/mL (≈ 1.22 µM)
- MIC [9]: 1 µg/mL (≈ 1.22 µM)
- MIC [10]: 0.032 µg/mL (≈ 0.0389 µM)
- MIC [11]: 0.25 µg/mL (≈ 0.304 µM)
- MIC [12]: 8 µg/mL (≈ 9.72 µM)
- MIC [13]: 0.125 µg/mL (≈ 0.152 µM)
- MIC [14]: 8 µg/mL (≈ 9.72 µM)
- MIC [15]: 1 µg/mL (≈ 1.22 µM)
- MIC [16]: 2 µg/mL (≈ 2.43 µM)
- MIC [17]: 0.5 µg/mL (≈ 0.608 µM)
- MIC [18]: 128 µg/mL (≈ 156 µM)
- MIC [19]: 4 µg/mL (≈ 4.86 µM)
- MIC [20]: 2 µg/mL (≈ 2.43 µM)
- MIC [21]: 1 µg/mL (≈ 1.22 µM)
- MIC [22]: 128 µg/mL (≈ 156 µM)
- MIC [23]: 32 µg/mL (≈ 38.9 µM)
- MIC [24]: 0.5 µg/mL (≈ 0.608 µM)
- MIC [25]: 4 µg/mL (≈ 4.86 µM)
- MIC [26]: 16 µg/mL (≈ 19.4 µM)
- MIC [27]: 128 µg/mL (≈ 156 µM)
- MIC [28]: 0.25 µg/mL (≈ 0.304 µM)
- MIC [29]: 0.5 µg/mL (≈ 0.608 µM)
- MIC [30]: 0.5 µg/mL (≈ 0.608 µM)
- MIC [31]: 0.5 µg/mL (≈ 0.608 µM)
- MIC [32]: 1 µg/mL (≈ 1.22 µM)
- MIC [33]: 0.25 µg/mL (≈ 0.304 µM)
- MIC50 [34]: 16 µg/mL (≈ 19.4 µM)
- MIC [35]: 0.125 µg/mL (≈ 0.152 µM)
- MIC [36]: 8 µg/mL (≈ 9.72 µM)
- MIC [37]: 8 µg/mL (≈ 9.72 µM)
- ED50 [38]: 0.28 mg/kg
- ED50 [39]: 0.09 mg/kg
- MIC [40]: 0.008 µg/mL (≈ 0.00972 µM)
- ED50 [41]: 0.47 mg/kg
- ED50 [42]: 0.35 mg/kg
- MIC [43]: 0.063 µg/mL (≈ 0.0766 µM)
- MIC [44]: 0.063 µg/mL (≈ 0.0766 µM)
- MIC [45]: 0.016 µg/mL (≈ 0.0194 µM)
- MIC [46]: 0.063 µg/mL (≈ 0.0766 µM)
- MIC [47]: 1 µg/mL (≈ 1.22 µM)
- MIC [48]: 4 µg/mL (≈ 4.86 µM)
- MIC [49]: 0.125 µg/mL (≈ 0.152 µM)
- MIC [50]: 1 µg/mL (≈ 1.22 µM)
- MIC [51]: > 128 µg/mL

Reference: ChEMBL document CHEMBL1124774, “Synthesis and biological activity of some derivatives of rifamycin P” (1990)
